Experimental data gathered from unrelated publications.
Protocols differ between the studies behind these lines. ≈ marks a conversion by molar mass, not a printed value.
MAP3K10: Mitogen-activated protein kinase kinase kinase 10 (MAP3K10, Homo sapiens, UniProt Q02779)
LCK: Tyrosine-protein kinase Lck (LCK, Homo sapiens, UniProt P06239)
PIP4K2C: Phosphatidylinositol 5-phosphate 4-kinase type-2 gamma (PIP4K2C, Homo sapiens, UniProt Q8TBX8)

SMILES	target	test	conditions	quantity	result
Cc1cc(O)c(-c2ccc([C@@H](C)CN(C)C)cc2)c2c1[nH]c(=O)c1sccc12	MAP3K10	enzyme activity, inhibitor	0.1 µM	inhibition	-11.7%
CS(=O)(=NC#N)c1ccccc1Nc1nc(Nc2ccnc(CO)c2)ncc1Cl (stereo not shown)	LCK	enzyme activity, inhibitor	1 µM	remaining activity	41%
CCCCC(=O)Nc1ccc(-c2ccc3ncn(CCF)c(=O)c3c2)cn1	PIP4K2C	binding, competition with immobilised ligand	0.5 µM	inhibition	97.5%
N[C@@H](CC(=O)O)C(=O)O	Electrogenic aspartate/glutamate antiporter SLC25A13, mitochondrial (SLC25A13, Homo sapiens, UniProt Q9UJS0)	thermal stability, DSF	1 mM	ΔTm	~3 °C
CNC(=O)c1ccccc1Nc1nc(Nc2ccc(CO)cc2)ncc1Cl	LCK	enzyme activity, inhibitor	1 µM	remaining activity	1.89%
COc1cc(/C=N/NC(=S)NN=Cc2ccc([N+](=O)[O-])o2)ccc1Oc1ccnc2cc(Cl)ccc12	Aldo-keto reductase family 1 member B1 (AKR1B1, Homo sapiens, UniProt P15121)	enzyme activity, inhibitor	–	IC20	1.65 µg/mL (≈ 3.14 µM)
COc1ccc2oc(-c3ccc4nc(N)oc4c3)c/c(=N\c3ccccc3NC(=O)CCN)c2c1	Serine/threonine-protein kinase 38 (STK38, Homo sapiens, UniProt Q15208)	binding	1 µM	remaining binding	104%
C#Cc1cc(-c2cc(Nc3nc(N[C@@H](C)c4ccc(F)cn4)ncc3Cl)n[nH]2)ccc1C=O	MAP3K10	enzyme activity, inhibitor	0.2 µM	inhibition	54.5%
CCCC(=O)Nc1ccc(-c2ccc3ncn(CCC)c(=O)c3c2)cn1	PIP4K2C	binding, competition with immobilised ligand	0.5 µM	inhibition	99.5%
C1=C/COCc2cc(ccc2OCCN2CCCC2)Nc2nccc(n2)-c2cccc(c2)COC/1	Proto-oncogene tyrosine-protein kinase receptor Ret (RET, Homo sapiens, UniProt P07949, V804M)	binding	0.1 µM	remaining binding	84%
C#Cc1cnc(Nc2ccnc(CO)c2)nc1Nc1ccccc1S(C)(=O)=NC#N (stereo not shown)	LCK	enzyme activity, inhibitor	1 µM	remaining activity	14.6%
CCCCC(=O)Nc1ccc(-c2ccc3ncn(CCC)c(=O)c3c2)cn1	Dual specificity mitogen-activated protein kinase kinase 4 (MAP2K4, Homo sapiens, UniProt P45985)	binding, competition with immobilised ligand	0.5 µM	remaining binding	100%
COc1cccc2c(N3CCC(CCP(=O)(O)O)CC3)ncnc12	Ectonucleotide pyrophosphatase/phosphodiesterase family member 1 (ENPP1, Homo sapiens, UniProt P22413)	binding, SPR	–	residence time	8.73 min
